# Results reported in the array DNA melting data of Ke et al. (doi:10.1101/2024.01.08.574731).
# Experiments:
# [1] = melting temperature; fluorescence melt of hairpins on a sequencing array, two-state fit, raised by 9.35 °C to match UV melts; settings: sodium 0.088 M
# How it was run: (§1)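 Library hairpins on a sequenced MiSeq flow cell carried annealed Cy3 and quencher oligos, and their Cy3 fluorescence was imaged in 50 mM Na-HEPES pH 8.0 with 25 mM NaCl, in 2.5 °C steps up to 60 °C. Signals were normalised to Cy3 before quenching and to control constructs. Melting temperature and folding enthalpy were obtained from bootstrapped two-state fits, combined by inverse-variance weighting across four replicates, and the fitted temperatures were then raised by 9.35 °C to match UV melts.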
# [2] = folding enthalpy; higher = less favourable; fluorescence melt of hairpins on a sequencing array, two-state fit; settings: sodium 0.088 M
# How it was run: as §1
Sequence,Tm [1] [°C],folding enthalpy [2] [kcal/mol]
GGTCAGGGAAACCCGACC ((((.((....)).)))),50.2,-32.6
GGGTGTGAAAACACCC ((((((....)))))),69,-34.4
GCAGTGTCGAAAGACTGC (((..(((....)))))),48.3,-23
GAGCCTGGAAACAAGCTC ((((.((....)).)))),38.6,-29.8
GTTAGTCGAAAGACAAC (((.(((....)))))),39.5,-20.4
GCCTACGGAAACGTGGGC (((.(((....))).))),58.6,-39.2
GCCCCTCGAAAGAGTGGC (((.(((....))).))),52.6,-38
GCTAGGCGAAAGCTCAGC (((..((....))..))),42.9,-19.6
GGTGTACCGAAAGGTACC (((..(((....)))))),44.7,-9.75
GATCAACTCCTTGATC ((((((....)))))),44.2,-36.6
GATCTTTGGAAGATC ((((((...)))))),41.2,-26.6
GAGCGCCGAAAGGCCTC (((.(((....)))))),59.8,-14.6
CGACGCGGAAACGCCTCG (((.(((....))).))),41.5,-23.9
GAGAGGGAAACCTCTC ((((((....)))))),55.3,-36.2
GCGCCGCGAAAGCTGTGC ((.(.((....)).).)),53.9,-20.4
GTATGTGAAAACATAC ((((((....)))))),50.4,-36.2
CTCAAGAAATTGAG (((((....))))),33.8,-12.8
GATCTCGAGAGAGATC ((((((....)))))),63.7,-32.6
GGCAAGACGAAAGTCGCC (((..(((....)))))),54.2,-18.9
GTTCGCGAAAGCGAAAC ((((((....))).))),55.3,-12.6
GCGGGGCGAAAGCGCAGC ((.(.((....)).).)),59.5,-23.5
GATCTCGGTTGAGATC ((((((....)))))),53.5,-30.5
GATCTCGAAGGAGATC ((((((....)))))),55.1,-32.9
GCACGGGGAAACCCGCAC (..((((....))))..),25.2,-9.35

Sequence,Tm [1] [°C],folding enthalpy [2] [kcal/mol]
GCCCAGCGAAAGCTTGGC (((.(((....))).))),54.9,-53
GATCCTTATAGGATC ((((((...)))))),57.4,-32.5
GGTAGTACGAAAGTAACC (((..(((....)))))),27.4,-10.7
GTCTGGGGAAACTCGGAC (((.(.(....).).))),37.1,-28.8
GCAGGTACGAAAGTATGC (((..(((....)))))),33.9,-18
GACAGGGGAAACCTTGTC ((((.((....)).)))),45.2,-32.4
GTCTTCGAAAGAACGGAC ((((((....)))..))),30.4,-14.6
GTCCGGGGAAACTCGGAC (((((.(....).))))),58.9,-40.9
GCGTTGGGAAACCGACGC ((((.((....)).)))),64,-40.3
GATCTCGGCTGAGATC ((((((....)))))),56.5,-44.5
GAACATGCGAAAGCATTC (((..(((....)))))),26.6,-11
GCCACAGGAAACCATGGC ((((..(....)..)))),33.3,-22.8
GCAAAGCGAAAGCTAAGC ((..(((....)))..)),40.3,-12.6
GCTGGGCGAAAGCTCGGC ((.(.((....)).).)),60.3,-32.5
GCCTCCGAAAGGACGGC ((((((....))).))),56.5,-30.9
GATCAGTCATCTGATC ((((((....)))))),51.1,-35.4
GCACCCGAAAGGGTTTGC ((((((....)))..))),41.6,-13.2
GCCTCGCGAAAGCCAGGC ((((.((....)).)))),58.2,-23.5
GGAGATGGAAACGTTTCC (((.(.(....).).))),32.9,-16.5
GATCGTGGTAACGATC ((((((....)))))),66.1,-39.2
GATCATCAGGATGATC ((((((....)))))),50.6,-36
GAGGTGGGAAACCGTCTC (((..((....))..))),31.1,-8.21
GTTGTCGAAAGACTAAC ((((((....))).))),38,-16.9
